According to ChEMBL document CHEMBL1131468, “Rigid phencyclidine analogues. Binding to the phencyclidine and sigma 1 receptors” (J Med Chem, 1998):
pIC50: −log10 of the molar value.

Columns and labels:
[1] = target: Sigma non-opioid intracellular receptor 1 (Rattus norvegicus, UniProt Q9R0C9); assay: Inhibition of [3H]NANM binding to sigma receptor obtained from tissue homogenate preparation of fresh whole rat brain minus cerebellum; format: tissue-based
Method in brief: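 Radioligand displacement in homogenate of fresh whole rat brain minus cerebellum. The PCP site was labelled with [3H]TCP and the sigma site with [3H]NANM. IC50 values were read from inhibition curves and converted to Ki with the Cheng-Prusoff equation. Experiments were run in triplicate and reported as mean ± standard deviation of three experiments.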

[2] = Inhibition of [3H]-TCP binding to PCP receptor obtained from tissue homogenate preparation of fresh whole rat brain minus cerebellum

Sigma non-opioid intracellular receptor 1, sequence (Q9R0C9 whole entry): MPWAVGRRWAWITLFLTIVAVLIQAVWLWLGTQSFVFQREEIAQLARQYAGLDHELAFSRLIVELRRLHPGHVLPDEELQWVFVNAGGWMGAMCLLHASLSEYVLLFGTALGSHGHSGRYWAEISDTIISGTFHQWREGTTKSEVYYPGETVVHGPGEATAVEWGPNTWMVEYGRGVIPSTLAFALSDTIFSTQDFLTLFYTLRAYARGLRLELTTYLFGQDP

Structure (SMILES) | pIC50 [1] | pIC50 [2]
c1ccc2c(c1)C1CCCCC21N1CCCCC1 (stereo not given) | 6.48 | –
c1ccc2c(c1)C1CCC2(N2CCCCC2)CC1 | 6.50 | –
O=C(OCCN1CCOCC1)C1(c2ccccc2)CCCCC1 | 7.36 | –
c1ccc2c(c1)C1CCC2(N2CCCCC2)C1 (stereo not given) | 6.44 | –
c1ccc(C2(N3CCCCC3)CCCCC2)cc1 [PHENCYCLIDINE] | – | 7.04
